Source: ChEMBL document CHEMBL1131331, “Structure-activity studies on anticonvulsant sugar sulfamates related to topiramate. Enhanced potency with cyclic sulfate derivatives” (J Med Chem, 1998)

Legend:
Mus musculus [1] = experiment: Effective dose against maximal electroshock seizures in mice, at 4 hr following oral administration of 10 mg/kg of compound; assay type: functional
Mus musculus [2] = experiment: Activity against maximal electroshock seizures in mice, 4 hr following oral administration of 35 mg/kg of compound; assay type: functional
Summary of the method: (§1)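 Mouse maximal electroshock seizure test. An electric shock is applied through corneal electrodes, and block of the hind-limb tonic-extensor seizure is scored. Compounds are given orally, usually to 10 mice per group, and tested 4 h after dosing. The result is reported as percent of dosed animals protected at the stated dose.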

Mus musculus [3] = experiment: Compound activity was measured at 4 hr following administration of the oral dosage (perorally) 5 mg/kg in mice, and is reported as percent block at the given dose.; assay type: functional; summary of the method: as §1
[4] = Pharmacokinetic parameter :The dissociation constant values at 25 degrees C, obtained by potentiometric titration.; assay type: ADME
[5] = (§2) Partition coefficient (logP); assay type: physicochemical; details: octanol/water
Summary of the method: (§3)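 Apparent octanol–water partition coefficient D, measured in unbuffered water (pH 7.2–7.6) using an HPLC refractive-index assay. True P is calculated as […], and P7.4 as P/[1 + 10^(7.4 − pKa)], using pKa values from potentiometric titration.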

[6] = pH 7.4 value at 7.61 pH; assay type: ADME; summary of the method: as §3
[7] = as §2; assay type: physicochemical; details: octanol/water; summary of the method: as §3; remark: listed apart in the source
Mus musculus [8] = experiment: Activity against maximal electroshock seizures in mice, 4 hr following oral administration of 75 mg/kg; assay type: functional; summary of the method: as §1
[9] = Pharmacokinetic parameter :log P7.4 log P value at pH 7.4; assay type: physicochemical; details: buffer, read-out: Log D7.4; summary of the method: as §3
Mus musculus [10] = experiment: Activity against maximal electroshock seizures in mice, 4 hr following oral administration of 300 mg/kg of compound; assay type: functional; summary of the method: as §1
Mus musculus [11] = experiment: Compound activity was measured at 4 hr following administration of the oral dosage (perorally) 300 mg/kg in mice, and is reported as percent block at the given dose.; assay type: functional; summary of the method: as §1
Mus musculus [12] = experiment: Activity against maximal electroshock seizures in mice, 4 hr following oral administration of 37.5 mg/kg of compound; assay type: functional; summary of the method: as §1
Mus musculus [13] = experiment: Activity against maximal electroshock seizures in mice, 4 hr following oral administration of 18.75 mg/kg of compound; assay type: functional; summary of the method: as §1
Mus musculus [14] = experiment: Activity against maximal electroshock seizures in mice, 4 hr following oral administration of 75 mg/kg of compound; assay type: functional; summary of the method: as §1
Mus musculus [15] = experiment: Inhibition of maximal electroshock seizures in mice, 4 hr following 10 mg/kg p.o. administration.; assay type: functional; details: route oral; summary of the method: as §1
Mus musculus [16] = experiment: Activity against maximal electroshock seizures in mice, 4 hr following oral administration of 40 mg/kg of compound; assay type: functional; summary of the method: as §1
Mus musculus [17] = experiment: Activity against maximal electroshock seizures in mice, 4 hr following oral administration of 80 mg/kg of compound; assay type: functional; summary of the method: as §1
Mus musculus [18] = experiment: Activity against maximal electroshock seizures in mice, 4 hr following oral administration of 30 mg/kg of compound; assay type: functional; summary of the method: as §1
Mus musculus [19] = experiment: Activity against maximal electroshock seizures in mice, 4 hr following oral administration of 15 mg/kg of compound; assay type: functional; summary of the method: as §1
Rattus norvegicus [20] = organism: Rattus norvegicus; experiment: Compound was tested for the effective dose (ED50) for each time point in Rats. 95% confidence limits are given in parentheses 24 Hour; assay type: functional
Summary of the method: (§4)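 Rat MES time-course study. Compounds are given orally, and block of the hind-limb tonic-extensor seizure induced by corneal electroshock is assessed at each time point. For each time point, the ED50 (mg/kg) is reported with 95% confidence limits.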

Mus musculus [21] = organism: Mus musculus; experiment: Compound was tested for the effective dose (ED50) for each time point in Mice. 95% confidence limits are given in parentheses 2 Hour; assay type: functional
[22] = Inhibition concentration by inhibition of carbonic anhydrase from blood in Rat. 95% confidence limits are given in parentheses.
Rattus norvegicus [23] = organism: Rattus norvegicus; experiment: Compound was tested for the effective dose (ED50) for each time point in Rats. 95% confidence limits are given in parentheses 4 Hour; assay type: functional; summary of the method: as §4
Mus musculus [24] = organism: Mus musculus; experiment: Compound was tested for the effective dose (ED50) for each time point in Mice. 95% confidence limits are given in parentheses 24 Hour; assay type: functional
Summary of the method: (§5)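 Mouse MES time-course study. Compounds are given orally, and hind-limb tonic-extensor block after corneal-electrode shock is scored at each time point. For each time point, the ED50 (mg/kg) is reported with 95% confidence limits.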

[25] = pH 7.4 value at 7.35 pH; assay type: ADME; summary of the method: as §3
Rattus norvegicus [26] = organism: Rattus norvegicus; experiment: Compound was tested for the effective dose (ED50) for each time point in Rats. 95% confidence limits are given in parentheses 12 Hour; assay type: functional; summary of the method: as §4
Mus musculus [27] = organism: Mus musculus; experiment: Compound was tested for the effective dose (ED50) for each time point in Mice. 95% confidence limits are given in parentheses 12 hr; assay type: functional; summary of the method: as §5
[28] = as §2; assay type: physicochemical; details: octanol/water; summary of the method: as §3; remark: listed apart in the source
Mus musculus [29] = organism: Mus musculus; experiment: Compound was tested for the effective dose (ED50) for each time point in Mice. 95% confidence limits are given in parentheses 1 Hour; assay type: functional
Rattus norvegicus [30] = organism: Rattus norvegicus; experiment: Compound was tested for the effective dose (ED50) for each time point in Rats. 95% confidence limits are given in parentheses 16 Hour; assay type: functional; summary of the method: as §4
Rattus norvegicus [31] = organism: Rattus norvegicus; experiment: Compound was tested for the effective dose (ED50) for each time point in Rats. 95% confidence limits are given in parentheses 1 Hour; assay type: functional; summary of the method: as §4
[32] = Inhibition concentration of the compounds were determined by inhibition of carbonic anhydrase from kidney in Rat. 95% confidence limits are given in parentheses.
[33] = Inhibition concentration by inhibition of carbonic anhydrase from synaptosomes in Rat. 95% confidence limits are given in parentheses.; assay type: subcellular, Brain
Mus musculus [34] = organism: Mus musculus; experiment: Compound was tested for the effective dose (ED50) for each time point in Mice. 95% confidence limits are given in parentheses 16 Hour; assay type: functional; summary of the method: as §5
Rattus norvegicus [35] = organism: Rattus norvegicus; experiment: Compound was tested for the effective dose (ED50) for each time point in Rats. 95% confidence limits are given in parentheses 8 Hour; assay type: functional; summary of the method: as §4
[36] = Inhibition concentration by inhibition of carbonic anhydrase from myelin in Rat. 95% confidence limits are given in parentheses.
Rattus norvegicus [37] = organism: Rattus norvegicus; experiment: Compound was tested for the effective dose (ED50) for each time point in Rats. 95% confidence limits are given in parentheses 2 Hour; assay type: functional; summary of the method: as §4
[38] = Inhibition concentration by inhibition of carbonic anhydrase from brain in Rat. 95% confidence limits are given in parentheses.
Rattus norvegicus [39] = organism: Rattus norvegicus; experiment: Compound was tested for the effective dose (ED50) for each time point in Rats. 95% confidence limits are given in parentheses 48 Hour; assay type: functional; summary of the method: as §4
[40] = Inhibition concentration by inhibition of carbonic anhydrase from blood in Rat
[41] = Inhibition concentration by inhibition of carbonic anhydrase from kidney in Rat
[42] = Inhibition concentration by inhibition of carbonic anhydrase from brain in Rat
[43] = Inhibition concentration by inhibition of carbonic anhydrase from synaptosomes in Rat
[44] = Inhibition concentration by inhibition of carbonic anhydrase from myelin in Rat
[45] = pH 7.4 value at pH 7.25; assay type: ADME; summary of the method: as §3
[46] = Inhibition concentration by inhibition of carbonic anhydrase from kidney in Rat. 95% confidence limits are given in parentheses.
Mus musculus [47] = organism: Mus musculus; experiment: Compound was tested for the effective dose (ED50) for each time point in Mice. 95% confidence limits are given in parentheses 4 Hour; assay type: functional

SMILES: CC1(C)O[C@@H]2[C@@H](CC[C@@]3(COS(N)(=O)=O)OC(C)(C)O[C@@H]23)O1
- ED50 (Mus musculus [1]): 16.6 mg/kg
- Block (Mus musculus [2]): 80%
- Block (Mus musculus [3]): 30%

SMILES: CCC1(CC)O[C@@H]2[C@@H](CO[C@@]3(COS(N)(=O)=O)OC(C)(C)O[C@@H]23)O1
- pKa [4]: 8.62
- logP [5]: 1.55
- P7.4 [6]: 31.5
- logP [7]: 1.52
- Block (Mus musculus [8]): 0%
- logD [9]: 1.5
- Block (Mus musculus [10]): 80%

SMILES: CC(C)(C)OC(=O)N=S1O[C@@H]2[C@@H](CO[C@@]3(COS(N)(=O)=O)OC(C)(C)O[C@@H]23)O1 (stereo partly drawn)
- Block (Mus musculus [11]): 40%

SMILES: CC1(C)O[C@H]2[C@H](O)[C@@H](Cl)CO[C@@]2(COS(N)(=O)=O)O1
- Block (Mus musculus [12]): 90%
- ED50 (Mus musculus [1]): 24 mg/kg
- Block (Mus musculus [13]): 50%

SMILES: CC1(C)O[C@H]2[C@@H]3OS(=O)(=O)O[C@@H]3CO[C@@]2(COS(=O)(=O)n2ccnc2)O1
- Block (Mus musculus [14]): 100%
- Block (Mus musculus [15]): 0%

SMILES: CC1(C)O[C@H]2[C@H](CO[C@]3(COS(N)(=O)=O)OC(C)(C)O[C@H]23)O1
- ED50 (Mus musculus [1]): 82 mg/kg
- Block (Mus musculus [16]): 20%
- Block (Mus musculus [17]): 50%

SMILES: CCNS(=O)(=O)OC[C@@]12OC[C@H]3OC(C)(C)O[C@H]3[C@@H]1OC(C)(C)O2
- Block (Mus musculus [2]): 0%
- Block (Mus musculus [8]): 90%

SMILES: CC1(C)O[C@@H]2[C@H]3OS(=O)(=O)O[C@H]3CO[C@]2(COS(N)(=O)=O)O1
- ED50 (Mus musculus [1]): 22 mg/kg
- Block (Mus musculus [18]): 80%
- Block (Mus musculus [19]): 30%

SMILES: CCC1(CC)O[C@H]2[C@@H]3OS(=O)(=O)O[C@@H]3CO[C@@]2(COS(N)(=O)=O)O1
- Block (Mus musculus [14]): 100%
- Block (Mus musculus [15]): 0%

SMILES: CC1(C)O[C@H]2[C@@H]3OS(=O)(=O)O[C@@H]3CO[C@@]2(COS(N)(=O)=O)O1
- ED50 (Rattus norvegicus [20]): 2.6 mg/kg
- ED50 (Mus musculus [21]; Mus musculus, 2 h, read-out: ED50): 6.6 mg/kg
- IC50 [22]: 0.084 µM
- ED50 (Rattus norvegicus [23]): 1.7 mg/kg
- ED50 (Mus musculus [24]): 72 mg/kg
- P7.4 [25]: 2.42
- pKa [4]: 8.51
- ED50 (Rattus norvegicus [26]): 1.3 mg/kg
- ED50 (Mus musculus [27]): 23 mg/kg
- logP [5]: -1.01
- logP [28]: 2.44
- ED50 (Mus musculus [29]; Mus musculus, 1 h, read-out: ED50): 8.6 mg/kg
- logP [7]: 0.42
- Block (Mus musculus [2]): 100%
- ED50 (Rattus norvegicus [30]): 2.5 mg/kg
- ED50 (Rattus norvegicus [31]): 3.8 mg/kg
- IC50 [32]: 130 nM
- IC50 [33]: 21 nM
- ED50 (Mus musculus [34]): 50 mg/kg
- ED50 (Rattus norvegicus [35]): 1 mg/kg
- IC50 [36]: 52 nM
- ED50 (Rattus norvegicus [37]): 5.1 mg/kg
- logD [9]: 0.38
- IC50 [38]: 21 nM
- ED50 (Rattus norvegicus [39]): 18 mg/kg

SMILES: CC1(C)O[C@H]2[C@@H]3OS(=O)(=O)O[C@@H]3CO[C@@]2(COS(=O)(=O)N=[N+]=[N-])O1
- Block (Mus musculus [2]): 100%
- Block (Mus musculus [15]): 0%

SMILES: CC(=O)Nc1nnc(S(N)(=O)=O)s1 [ACETAZOLAMIDE]
- IC50 [40]: 37 nM
- IC50 [41]: 650 nM
- IC50 [42]: 12 nM
- IC50 [43]: 7 nM
- IC50 [44]: 24 nM

SMILES: CC1(C)O[C@@H]2[C@@H](CO[C@@]3(COS(N)(=O)=O)OC(C)(C)O[C@@H]23)O1 [TOPIRAMATE]
- ED50 (Rattus norvegicus [20]): 153 mg/kg
- ED50 (Mus musculus [1]): 53 mg/kg
- ED50 (Mus musculus [21]): 47.6 mg/kg
- IC50 [22]: 8.89 µM
- ED50 (Rattus norvegicus [23]): 6.7 mg/kg
- P7.4 [45]: 3.31
- ED50 (Mus musculus [24]): > 1000 mg/kg
- pKa [4]: 8.66
- ED50 (Rattus norvegicus [26]): 34 mg/kg
- ED50 (Mus musculus [27]): 246 mg/kg
- logP [5]: 0.5
- logP [28]: 3.26
- ED50 (Mus musculus [29]): 43.8 mg/kg
- logP [7]: 0.53
- IC50 [46]: 8.35 µM
- ED50 (Rattus norvegicus [30]): 103 mg/kg
- ED50 (Rattus norvegicus [31]): 15 mg/kg
- IC50 [33]: 4840 nM
- ED50 (Mus musculus [47]): 53.5 mg/kg
- ED50 (Rattus norvegicus [35]): 15 mg/kg
- IC50 [36]: 1360 nM
- ED50 (Rattus norvegicus [37]): 16 mg/kg
- logD [9]: 0.51
- IC50 [38]: 4550 nM
- ED50 (Rattus norvegicus [39]): > 1000 mg/kg
